Activity calls are given as the source filed them. No cut-off for these calls is given here.
What was measured:
[1] = Antitumor activity against human U87MG cells xenografted in mouse assessed as tumor volume at 15 mg/kg, ip administered as q3w/14 days regime relative to control; assay type: functional, U-87MG ATCC
Outline: (§1)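 Mice bearing U87MG xenografts randomised at about 130 mm3 tumour volume (n = 12 control, n = 6 per treatment); dosing i.p. three times a week to end of study (q3w/14). Read-out is relative tumour volume (RTV), with T/C (%) versus untreated control; significance by Student's t-test.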

Mus musculus [2] = assay: Toxicity in mouse xenografted with human U87MG cells assessed as death at 15 mg/kg, ip administered as q3w/14 days regime; assay type: organism-based, U-87MG ATCC; conditions: in vivo, 336 h
Mus musculus [3] = assay: Toxicity in mouse xenografted with human U87MG cells assessed as change in body weight at 15 mg/kg, ip administered as q3w/14 days regime (reference value: 23.12%); assay type: organism-based, U-87MG ATCC; conditions: in vivo, 336 h
MCF7 [4] = assay: Cytotoxicity against human MCF7 cells assessed as growth inhibition after 72 hrs by SRB assay; assay type: functional, cell-based; conditions: MCF7, 72 h
Outline: (§2)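 Cells from ATCC, 6,000–10,000 per well, treated in triplicate with graded concentrations for 72 h at 37 °C. Growth inhibition read by sulforhodamine B staining; IC50 taken from dose–response curves.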

Mus musculus [5] = assay: Toxicity in mouse xenografted with human U87MG cells assessed as change in body weight at 0.5 mg/kg, ip administered as q3w/14 days regime (reference value: 23.12%); assay type: organism-based, U-87MG ATCC; conditions: in vivo, 336 h
MCF7 [6] = assay: Retention time in human MCF7 cells at 10^-5 M by HPLC analysis; assay type: ADME, cell-based; conditions: mcf7, 10 µM
Outline: (§3)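 MCF-7 cells exposed to 10^-5 M prodrug for 2 days; culture medium collected, centrifuged to remove cells, diluted to fixed volume and analysed by HPLC. Prodrug and SN-38 identified by retention time; relative amounts taken from chromatographic peak areas.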

[7] = Prodrug activation in pH 7.4 phosphate buffer assessed as H2O2-mediated SN38 release incubated for 8 hrs by HPLC analysis; conditions: pH 7.4, 8 h
Outline: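 Prodrug (1 mM) in phosphate buffer pH 7.4 with H2O2 at 0.5–10 mM final, 37 °C for 8 h. Quenched with equal volume of 50 mM sodium thiosulfate; SN-38 release quantified by HPLC.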

[8] = target: T1, DNA topoisomerase 1 (Homo sapiens) (UniProt P11387); assay: Inhibition of topoisomerase 1 (unknown origin) assessed as reduction in enzyme-mediated relaxation of supercoiled pBR322 DNA at 100 uM after 30 mins by agarose gel electrophoresis
T1 sequence (whole entry): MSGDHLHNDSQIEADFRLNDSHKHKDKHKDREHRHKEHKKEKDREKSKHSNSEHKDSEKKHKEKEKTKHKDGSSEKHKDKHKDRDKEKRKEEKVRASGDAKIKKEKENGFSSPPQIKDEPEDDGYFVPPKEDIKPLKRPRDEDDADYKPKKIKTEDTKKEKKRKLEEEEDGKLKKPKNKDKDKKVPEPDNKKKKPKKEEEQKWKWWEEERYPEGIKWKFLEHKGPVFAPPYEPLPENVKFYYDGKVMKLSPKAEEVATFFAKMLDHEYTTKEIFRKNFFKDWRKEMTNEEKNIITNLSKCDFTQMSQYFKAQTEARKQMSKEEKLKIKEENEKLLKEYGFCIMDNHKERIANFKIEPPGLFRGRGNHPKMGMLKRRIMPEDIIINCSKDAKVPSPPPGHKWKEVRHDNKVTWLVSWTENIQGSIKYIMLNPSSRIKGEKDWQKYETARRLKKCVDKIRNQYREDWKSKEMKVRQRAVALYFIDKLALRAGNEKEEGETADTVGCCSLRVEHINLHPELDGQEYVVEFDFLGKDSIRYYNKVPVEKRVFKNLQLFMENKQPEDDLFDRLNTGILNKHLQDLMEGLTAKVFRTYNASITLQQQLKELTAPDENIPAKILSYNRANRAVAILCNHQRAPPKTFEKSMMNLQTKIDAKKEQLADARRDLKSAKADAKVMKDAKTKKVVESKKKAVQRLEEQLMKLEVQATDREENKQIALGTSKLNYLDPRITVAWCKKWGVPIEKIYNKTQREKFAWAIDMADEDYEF

MDA-MB-231 = assay: Cytotoxicity against human MDA-MB-231 cells assessed as growth inhibition after 72 hrs by SRB assay; assay type: functional, cell-based; conditions: MDA-MB-231, 72 h; outline: as §2
Mus musculus [9] = assay: Toxicity in mouse xenografted with human U87MG cells assessed as change in body weight at 2 mg/kg, ip administered as q3w/14 days regime (reference value: 23.12%); assay type: organism-based, U-87MG ATCC; conditions: in vivo, 336 h
HT-29 = assay: Cytotoxicity against human HT-29 cells assessed as growth inhibition after 72 hrs by SRB assay; assay type: functional, cell-based; conditions: HT-29, 72 h; outline: as §2
MCF7 [10] = assay: Drug level in human MCF7 cells at 10^-5 M after 2 days by HPLC analysis; assay type: ADME, cell-based; conditions: mcf7, 48 h, 10 µM; outline: as §3
[11] = Antitumor activity against human U87MG cells xenografted in mouse assessed as tumor volume at 0.5 mg/kg, ip administered as q3w/14 days regime relative to control; assay type: functional, U-87MG ATCC; outline: as §1
Mus musculus [12] = assay: Toxicity in mouse xenografted with human U87MG cells assessed as overt signs of symptoms at 2 mg/kg, ip administered as q3w/14 days regime; assay type: organism-based, U-87MG ATCC; conditions: in vivo, 336 h
[13] = Antitumor activity against human U87MG cells xenografted in mouse assessed as tumor volume at 2 mg/kg, ip administered as q3w/14 days regime relative to control; assay type: functional, U-87MG ATCC; outline: as §1
Mus musculus [14] = assay: Toxicity in mouse xenografted with human U87MG cells assessed as death at 0.5 mg/kg, ip administered as q3w/14 days regime; assay type: organism-based, U-87MG ATCC; conditions: in vivo, 336 h
[15] = Cytotoxicity against human HCT15 cells assessed as growth inhibition after 72 hrs by SRB assay; assay type: functional, cell-based; conditions: HCT-15, 72 h; outline: as §2
Mus musculus [16] = assay: Toxicity in mouse xenografted with human U87MG cells assessed as death at 2 mg/kg, ip administered as q3w/14 days regime; assay type: organism-based, U-87MG ATCC; conditions: in vivo, 336 h
Mus musculus [17] = assay: Toxicity in mouse xenografted with human U87MG cells assessed as anaphylactic reaction at 2 mg/kg, ip administered as q3w/14 days regime; assay type: organism-based, U-87MG ATCC; conditions: in vivo, 336 h
U-251 = assay: Cytotoxicity against human U251 cells assessed as growth inhibition after 72 hrs by SRB assay; assay type: functional, cell-based; conditions: U-251, 72 h; outline: as §2
[18] = Cytotoxicity against human U87MG cells assessed as growth inhibition after 72 hrs by SRB assay; assay type: functional, cell-based, U-87MG ATCC; conditions: U-87 MG; outline: as §2

SMILES | IC50 (MCF7 [4]) [nM] | Retention_time (MCF7 [6]) [min] | IC50 (MDA-MB-231) [nM] | IC50 (HT-29) [nM] | IC50 [15] [nM] | IC50 (U-251) [nM] | IC50 [18] [nM] | further results
CCc1c2c(nc3ccc(B4OC(C)(C)C(C)(C)O4)cc13)-c1cc3c(c(=O)n1C2)COC(=O)[C@]3(O)CC | – | – | – | – | – | – | – | T/C [1]: 8.39%; Activity (Mus musculus [2]): Non-toxic; Activity (Mus musculus [3]): 15.88%
CCc1c2c(nc3ccc(B(O)O)cc13)-c1cc3c(c(=O)n1C2)COC(=O)[C@]3(O)CC | 628 | 12.87 | 4280 | 47 | 18 | 36 | 47 | Activity (Mus musculus [5]): 12.69%; Drug metabolism [7]: Dose-dependent effect; inhibition [8]: Active; Activity (Mus musculus [9]): 2.11%; Drug uptake (MCF7 [10]): 59%; T/C [11]: 105.99%; Activity (Mus musculus [12]): Non-toxic; T/C [13]: 28.1%; Activity (Mus musculus [14]): Non-toxic; Activity (Mus musculus [16]): Non-toxic; Activity (Mus musculus [17]): Non-toxic
CCc1c2c(nc3ccc(O)cc13)-c1cc3c(c(=O)n1C2)COC(=O)[C@]3(O)CC [7-ETHYL-10-HYDROXYCAMPTOTHECIN] | 515 | 8.85 | 1970 | 54 | 8 | 21 | 30 | –

— ChEMBL document CHEMBL3792343, “10-Boronic acid substituted camptothecin as prodrug of SN-38” (Eur J Med Chem, 2016)
